The nature of assay [1]: Displacement of [3H]DTG from rat liver sigma2 receptor by scintillation counting analysis in presence of pentazocine. For orientation: Loss of bound radioactivity is the signal in a displacement assay; it reports binding, not function.
The test system of assay [2] is MDCK. As to the kind of experiment: Inhibition of P-glycoprotein (unknown origin) expressed in MDCK cells assessed as ATP depletion at 100 uM by bioluminescence ATP assay. In kind it is cell-based. Particulars: Homo sapiens. An outline of the steps: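 MDCK-MDR1 cells (human MDR1-transfected) plated, incubated overnight at 37 °C, 5% CO2, then exposed to test compound in complete medium for 2 h at 37 °C. Cells lysed; ATP measured by firefly luciferase/D-luciferin luminescence after 10 min dark adaptation. Percentage ATP depletion reported at 100 μM.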

Assay [3] can be described thus: Inhibition of P-glycoprotein (unknown origin) expressed in MDCK cells assessed as reduction of calcein-AM transport after 30 mins by fluorescence assay. The class given is cell-based, Homo sapiens. The procedure, abridged:
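Confluent MDCK-MDR1 monolayers (50,000 cells/well, overnight) preincubated with compound (0.1–100 µM in medium) 30 min at 37 °C, then Calcein-AM added (2.5 µM final) for 30 min. Washed three times with ice-cold PBS; calcein fluorescence read at ex 485/em 535 nm versus untreated basal. EC50 from fit of % fluorescence increase versus log dose.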

Assay [4] concerns the target Sigma non-opioid intracellular receptor 1 (Cavia porcellus, UniProt Q60492). Put plainly: Displacement of [3H]-(+)-pentazocine from guinea pig brain sigma1 receptor by scintillation counting analysis.
Assay [5] deals with Sigma non-opioid intracellular receptor 1 (Cavia porcellus) (UniProt Q60492). Put plainly: Displacement of [3H]-(+)-pentazocine from guinea pig brain sigma1 receptor at […] by scintillation counting analysis.
Sigma non-opioid intracellular receptor 1 (Cavia porcellus), sequence (Q60492 whole entry): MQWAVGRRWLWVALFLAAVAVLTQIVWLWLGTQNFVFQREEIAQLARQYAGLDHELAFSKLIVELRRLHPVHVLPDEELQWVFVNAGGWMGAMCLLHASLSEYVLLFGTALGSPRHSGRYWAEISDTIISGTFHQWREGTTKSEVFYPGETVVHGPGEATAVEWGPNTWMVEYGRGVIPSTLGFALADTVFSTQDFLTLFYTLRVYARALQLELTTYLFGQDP
A short description of assay [6]: Displacement of [3H]DTG from rat liver sigma2 receptor at 10^-11 M by scintillation counting analysis in presence of pentazocine.

The source of these data is ChEMBL document CHEMBL3352454, “From mixed sigma-2 receptor/P-glycoprotein targeting agents to selective P-glycoprotein modulators: small structural changes address the mechanism of interaction at the efflux pump” (Eur J Med Chem, 2015).

Activity calls are given as the source filed them. The rule behind the calls is not given here.

Sigma non-opioid intracellular receptor 1, sequence (Q60492 whole entry): as above

In general, Ki refers to the equilibrium dissociation constant of an inhibitor or competing ligand from its target. One may read the inhibition as the relative decrease from the control value, in per cent. The term EC50 denotes the concentration at which the effect is half-maximal. `COc1cc2c(cc1OC)CN(C(=O)CCC1CCCc3c(OC)cccc31)CC2` (stereo unspecified): the Ki was over 10000 nM in assay [1] and over 5000 nM in assay [4]. Besides, the inhibition result in assay [2] was “Active”. In addition, the EC50 in assay [3] was 2900 nM.
Taken in the same sequence, the figures for `COc1cc2c(cc1OC)C(=O)N(CCCCn1c3ccccc3c3ccccc31)CC2` were over 10000 nM, over 5000 nM, 30% and 1910 nM.
In the case of `COc1cc2c(cc1OC)CN(CC/C=C1\CCCc3c(OC)cccc31)CC2`, the EC50 in assay [3] was 820 nM.
For the compound `COc1cccc2c1CCCC2CCCN1CCC(C2CCCCC2)CC1` (stereo unspecified), the Ki in assay [1] was 18.8 nM. Further, the EC50 in assay [3] is 1920 nM.
As for `COc1cc2c(cc1OC)CN(C(=O)CCCc1cn(-c3ccc(F)cc3)c3ccccc13)CC2`, the Ki in assay [1] is over 10000 nM; in assay [4] it was over 5000 nM. Further, the inhibition entry in assay [2] was “Active”. Also, the EC50 in assay [3] is 2250 nM.
As to `COc1cc2c(cc1OC)CN(CC(=O)N[C@H]1CCCc3c(OC)cccc31)CC2`, the Ki in assay [1] is 1760 nM; in assay [4], over 5000 nM. In assay [3], the EC50 was 10000 nM.
Taken in the same sequence, the figures for `COc1cc2c(cc1OC)CN(CC(=O)NC1CCCc3c(OC)cccc31)CC2` (racemic) were 1800 nM, over 5000 nM and 10000 nM.
The like results for `COc1cccc2c1CCCC2CCC(=O)N1CCC(c2ccc(F)cc2)CC1` (stereo unspecified) were, in that order, 6520 nM, 2930 nM and 26000 nM.
The like results for `COc1cccc2c1CCCC2CCC(=O)N1CCC(C2CCCCC2)CC1` (stereo unspecified) were, in that order, over 10000 nM, over 5000 nM and 30900 nM.
On to `COc1cc2c(cc1OC)CN(CCCCn1c3ccccc3c3ccccc31)CC2`, for which the figures for the Ki in assay [1] and in assay [4] were 0.04 nM and 2190 nM, respectively. In assay [2], the inhibition result was “Active”. Also, in assay [3], the EC50 was 420 nM.
Take `COc1cc2c(cc1OC)CN(CCCCc1cn(-c3ccc(F)cc3)c3ccccc13)CC2`: the values for the Ki in assay [1] and in assay [4] were 5.34 nM and 1390 nM, respectively. In assay [2], the inhibition result is “inactive”. The EC50 in assay [3] was 210 nM.
The like results for `COc1cc2c(cc1OC)C(=O)N(CCCCc1cn(-c3ccc(F)cc3)c3ccccc13)CC2` were, in that order, over 10000 nM, over 5000 nM, “inactive” and 2340 nM.
Consider `COc1cccc2c1CCCC2CCC(=O)N1CCC2(CC1)OCc1ccccc12` (stereo unspecified), for which the Ki in assay [1] turned out to be 3210 nM; in assay [4] it was 260 nM. Further, in assay [3], the EC50 is 5420 nM.
The like results for `COc1cc2c(cc1OC)CN(CC(=O)N[C@@H]1CCCc3c(OC)cccc31)CC2` were, in that order, 1950 nM, over 5000 nM and 9600 nM.
Consider `COc1cccc2c1CCCC2CCCN1CCC2(CC1)OCc1ccccc12` (stereo unspecified), for which the Ki in assay [1] worked out at 40.6 nM. Further, the inhibition in assay [5] worked out at 76%. Moreover, the EC50 in assay [3] was 2680 nM.
In the case of `COc1cccc2c1CCCC2CCCN1CCC(c2ccc(F)cc2)CC1` (stereo unspecified), the Ki in assay [1] was found to be 22.6 nM. This compound showed an inhibition in assay [5] of 80%. For the same compound, the EC50 in assay [3] is 1980 nM.
As for `COc1cc2c(cc1OC)CN(CCCC(=O)n1c3ccccc3c3ccccc31)CC2`, the Ki was over 10000 nM in assay [1] and over 5000 nM in assay [4]. Moreover, the inhibition result in assay [2] was “Active”. Besides, the EC50 in assay [3] was 820 nM.
Turning to `COc1cc2c(cc1OC)CN(CC(=O)NCc1cn(-c3ccc(F)cc3)c3ccccc13)CC2`, the values for the Ki in assay [1] and in assay [4] were 1620 nM and over 5000 nM, respectively. Moreover, the EC50 in assay [3] was 920 nM.
`COc1cc2c(cc1OC)CN(CCCC1CCCc3c(OC)cccc31)CC2` (stereo unspecified): the inhibition entry in assay [2] was “Active”. Also, the inhibition in assay [6] was determined as 96%. Moreover, the EC50 in assay [3] was 1150 nM.
